# Assay results from paper PMC3546139 (Molecular cancer therapeutics, 2012).
# Where two headings read alike, the source gives them in different places.
# Tests used:
# [1] = tested on: sporadic melanomas with mutant V600EB-Raf; settings: melanoma patients; cited from earlier work
# [2] = tested on: COX-2 expression in 1205 Lu and UACC 903 cells; assay: Western blot of COX-2 / COX-1 expression after MAP kinase pathway inhibitors; assay type: cell-based, human
# Summary of the method: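 Melanoma cells (1.5×10^6/100 mm dish) were treated 48 h after plating for 6–72 h with a B-Raf inhibitor (0.2–20 µmol/L) or a MEK inhibitor (2.5–50 µmol/L). Separately, cells were nucleofected with 100 pmoles siRNA against V600E B-Raf, MEK1, MEK2, ERK1 or ERK2, with lysates taken at day 4 or 6. Blots were probed for COX-1 and COX-2 and detected by enhanced chemiluminescence.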
# [3] = doses of 200 mg per day, cited from earlier work
# [4] = Survival and body weight of mice, daily i.p. injection for seven days; assay type: in vivo; settings: 0.127 µmoles i.p. daily, 7 days of treatment, n = 3
# Summary of the method: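 Mice received test compound intraperitoneally once daily for seven days at 0.032–0.064, 0.127 or 0.127–0.254 µmoles depending on agent, n = 3 per group. Survival and body-weight change were recorded.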
# [5] = tested on: FOM103 normal human melanocytes; assay: MTS cell viability assay, FOM103; assay type: cell-based; settings: Melanocyte, read-out: IC50, cell viability (MTS)
# [6] = tested on: 1205 Lu melanoma cells (metastatic); assay: MTS cell viability assay, 1205 Lu; assay type: cell-based; settings: Homo sapiens, 24 h, read-out: IC50, cell viability (MTS)
# melanoma cells = assay: MTS cell viability assay, melanoma cells; assay type: cell-based; settings: Homo sapiens, read-out: average IC50 for killing melanoma cells
# cultured cells = settings: cited from earlier work
# [7] = tested on: FF2441 human fibroblast cells; assay: MTS cell viability assay, FF2441; assay type: cell-based; settings: read-out: IC50, cell viability (MTS)
# [8] = tested on: UACC903 melanoma cells (metastatic); assay: MTS cell viability assay, UACC 903; assay type: cell-based; settings: Homo sapiens, read-out: IC50, cell viability (MTS)
smiles,measurement,setting,value
CCCS(=O)(=O)Nc1ccc(F)c(C(=O)c2c[nH]c3ncc(-c4ccc(Cl)cc4)cc23)c1F [PLX-4032],response rates,[1],up to 80%
same,COX-2 protein expression,[2]; 1205 Lu cells,decreased COX-2 protein expression beginning after 12 h of treatment
same,COX-2 protein expression,[2]; UACC 903 cells,significant decrease was seen from 24 h of treatment
same,COX-1 expression,"[2]; either cell line (1205 Lu, UACC 903)",no changes were observed in COX-1 expression
"Cc1ccc(-c2cc(C(F)(F)F)nn2-c2ccc(S(N)(=O)=O)cc2)cc1 [Celecoxib, 4-[5-(4-methylphenyl)-3-(trifluoromethyl)-1H-pyrazol-1-yl]benze nesulfonamide]",side effects associated with clinical use,"[3]; ref 15, 16",cardiovascular side effects
same,side effects associated with clinical use,[3]; ref 33,cardiovascular side-effects
same,animal mortality,[4],death of all animals
same,IC50,[5]; 48 h,> 100 µM
same,IC50,[5]; 72 h,68 ± 1.2 µM
same,IC50,[5],> 100 µM
same,IC50,[6],> 100 µM
same,IC50,melanoma cells,55.6 µM
same,concentrations required to induce apoptosis of cultured cells,cultured cells,25 to 100 µmol/L
same,concentrations required to trigger apoptosis in cultured cells,cultured cells,25 to 100 µmol/L
same,IC50,"[7]; FF2441, 24 h",> 100 µM
same,IC50,"[7]; FF2441, 48 h",> 100 µM
same,IC50,"[8]; UACC-903, 24 h",> 100 µM
same,IC50,"[8]; UACC-903, 48 h",> 100 µM
N#CC(=C(/N)Sc1ccccc1N)/C(C#N)=C(/N)Sc1ccccc1N [U0126],levels of COX-2 protein and COX-1,[2]; 1205 Lu and UACC 903 cell lines,reduced levels of COX-2 protein without affecting COX-1
